Data from ChEMBL document CHEMBL1150133, “New saponins from the starfish Certonardoa semiregularis” (J Nat Prod, 2002).
Converted amounts (≈) assume the structure as drawn.

Legend:
[1] = Cytotoxicity against human HeLa cells after 2 days by MTT assay; assay type: cell-based
In short: (§1)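 In HeLa cells, virus-induced CPE inhibition was run with infected or mock-infected wells, 30 min virus adsorption, and compound in DMEM/2% FBS in duplicate per concentration. After 2 days at 37 °C, MTT read-out gave EC50 from infected wells and CC50 from mock-infected wells.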

[2] = system: Human immunodeficiency virus 2; assay: Antiviral activity against HIV2 ROD infected in human MT4 cells assessed as inhibition of virus-induced cytopathic effect after 5 days by MTT assay; assay type: functional, organism-based; conditions: Human immunodeficiency virus 2, ROD, MT4, 120 h
In short: (§2)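 MT-4 cells (RPMI 1640/10% FBS), HIV-infected or mock-infected, were plated with 2× concentrated test samples and kept 5 days at 37 °C. Cells were inspected microscopically, then MTT was added for 1 h, dissolved in acidified 2-propanol, and read at 540 nm (690 nm reference). EC50 (50% protection) came from infected wells and CC50 (50% viability loss) from mock-infected wells.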

[3] = system: Encephalomyocarditis virus; assay: Antiviral activity against Encephalomyocarditis virus EMC infected in human HeLa assessed as inhibition of virus-induced cytopathic effect after 2 days by MTT assay; assay type: functional, organism-based; conditions: Cardiovirus A, 48 h; in short: as §1
[4] = Cytotoxicity against human MT4 cells after 5 days by MTT assay; assay type: cell-based; in short: as §2
[5] = system: Vesicular stomatitis Indiana virus; assay: Antiviral activity against Vesicular stomatitis Indiana virus infected in human HeLa assessed as inhibition of virus-induced cytopathic effect after 2 days by MTT assay; assay type: functional, organism-based; conditions: 48 h
In short: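 CPE-inhibition assay with VSV strain Indiana (stock grown in HeLa cells) on confluent HeLa cells (DMEM/5% FBS, gentamycin) in 96-well plates. Infection at 100 CCID50 per well with 30 min adsorption at 37 °C, then the compound in DMEM/2% FBS, duplicate wells per concentration, 2 days at 37 °C. Viability read by MTT; EC50 is the concentration giving 50% protection. Mock-infected wells gave CC50.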

Coxsackievirus B3 = assay: Antiviral activity against Coxsackievirus B3 Nancy infected in human HeLa assessed as inhibition of virus-induced cytopathic effect after 2 days by MTT assay; assay type: functional, organism-based; conditions: Enterovirus B, 48 h; in short: as §1
[6] = Cytotoxicity against african green monkey Vero cells after 3 days by MTT assay; assay type: cell-based; conditions: chlorocebus sabaeus
In short: (§3)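 Confluent Vero cells were infected at 100 CCID50 per well, or mock-infected, with 1 h adsorption at 37 °C. Compound in DMEM/2% FBS was added in duplicate per concentration, followed by 3 days at 37 °C. Viability was read by MTT, and EC50 for CPE inhibition and CC50 for cytocidal effect were calculated.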

[7] = system: Human immunodeficiency virus 1; assay: Antiviral activity against HIV1 3B infected in human MT4 cells assessed as inhibition of virus-induced cytopathic effect after 5 days by MTT assay; assay type: functional, organism-based; conditions: Human immunodeficiency virus 1, 3B, MT4, 120 h; in short: as §2
Human alphaherpesvirus 1 = assay: Antiviral activity against HSV1 F infected in african green monkey Vero cells assessed as inhibition of virus-induced cytopathic effect after 3 days by MTT assay; assay type: functional, organism-based; conditions: Human alphaherpesvirus 1, F, 72 h; in short: as §3
Human alphaherpesvirus 2 = assay: Antiviral activity against HSV2 MS infected in african green monkey Vero cells assessed as inhibition of virus-induced cytopathic effect after 3 days by MTT assay; assay type: functional, organism-based; conditions: Human alphaherpesvirus 2, MS, 72 h; in short: as §3

SMILES | CC50 at 48 h [1] [µg/mL] | EC50 [2] [µg/mL] | EC50 [3] [µg/mL] | CC50 at 120 h [4] [µg/mL] | EC50 [5] [µg/mL] | EC50 (Coxsackievirus B3) [µg/mL] | CC50 at 72 h [6] [µg/mL] | EC50 [7] [µg/mL] | EC50 (Human alphaherpesvirus 1) [µg/mL] | EC50 (Human alphaherpesvirus 2) [µg/mL]
C=C(CC[C@@H](C)[C@H]1C[C@@H](O)[C@@H]2[C@]1(C)CC[C@@H]1[C@@]3(C)CC[C@H](O)C[C@@H]3[C@@H](O)C[C@]12O)C(C)CO[C@@H]1OC[C@@H](O)[C@H](OS(=O)(=O)[O-])[C@H]1O[C@@H]1OC[C@@H](O)[C@H](O)[C@H]1OC.[Na+] (some centres not stated) [CERTONARDOSIDE C] | > 100 | > 1.4 | > 100 | 1.4 | > 100 | > 100 | 97.5 | > 1.4 | > 97.5 | > 97.5
NC(=O)c1ncn([C@@H]2O[C@H](CO)[C@@H](O)[C@H]2O)n1 [RIBAVIRIN] | 300 (≈ 1230 µM) | – | 27.2 (≈ 111 µM) | – | 13.7 (≈ 56.1 µM) | 236 (≈ 968 µM) | – | – | – | –
CO[C@@H]1CO[C@@H](OCC[C@@H](CC[C@@H](C)[C@H]2[C@@H](O)[C@@H](O)[C@@H]3[C@]2(C)CC[C@@H]2[C@@]4(C)CC[C@H](O)[C@H](O)[C@@H]4[C@@H](OS(=O)(=O)[O-])C[C@]23O)C(C)C)[C@H](O)[C@H]1O.[Na+] [CERTONARDOSIDE J] | 58.8 | > 67.4 | > 58.8 | 67.4 | > 58.8 | > 58.8 | > 100 | > 67.4 | 81.1 | 82.3
CO[C@H]1[C@H](O[C@H]2[C@H](O[C@@H](CC[C@@H](C)[C@H]3C[C@@H](O)[C@@H]4[C@]3(C)CC[C@@H]3[C@@]5(C)CC[C@H](O)[C@H](O)[C@@H]5[C@@H](O)C[C@]34O)C(C)C)O[C@H](CO)[C@@H]2O)OC[C@@H](OC)[C@@H]1O [CERTONARDOSIDE F] | 64.8 (≈ 85.2 µM) | > 39.7 | > 64.8 | 39.7 (≈ 52.2 µM) | > 64.8 | > 64.8 | > 100 | > 39.7 | > 100 | > 100
C=C(CC[C@@H](C)[C@H]1C[C@@H](O)[C@@H]2[C@]1(C)CC[C@@H]1[C@@]3(C)CC[C@H](O)[C@H](O)[C@@H]3[C@@H](O)C[C@]12O)C(C)CO[C@@H]1OC[C@@H](O)[C@H](OS(=O)(=O)[O-])[C@H]1O[C@@H]1OC[C@@H](O)[C@H](O)[C@H]1OC.[Na+] (some centres not stated) [CERTONARDOSIDE A] | > 100 | > 6.8 | > 100 | 6.8 | > 100 | > 100 | > 100 | > 6.8 | > 100 | > 100
CO[C@H]1[C@H](O[C@H]2[C@H](O[C@@H](CC[C@@H](C)[C@H]3C[C@@H](O)[C@H]4[C@@H]5C[C@H](O)[C@H]6[C@@H](O)[C@@H](O)CC[C@]6(C)[C@H]5CC[C@@]43C)C(C)C)O[C@H](CO)[C@@H]2O)OC[C@@H](OC)[C@@H]1O [CERTONARDOSIDE I] | 59.9 (≈ 80.4 µM) | > 42.5 | > 59.9 | 42.5 (≈ 57.1 µM) | > 59.9 | > 59.9 | > 100 | > 42.5 | > 100 | > 100
C=C(CC[C@@H](C)[C@H]1C[C@@H](O)[C@@H]2[C@]1(C)CC[C@@H]1[C@@]3(C)CC[C@H](O)[C@H](O)[C@@H]3[C@@H](O)C[C@]12O)C(C)CO[C@@H]1OC[C@@H](O)[C@H](O)[C@H]1O[C@@H]1OC[C@@H](O)[C@H](O)[C@H]1OC (some centres not stated) [ACODONTASTEROSIDE G] | 51.5 (≈ 67.9 µM) | > 42.5 | > 51.5 | 42.5 (≈ 56 µM) | > 51.5 | > 51.5 | > 100 | > 42.5 | 86.1 (≈ 113 µM) | 94.5 (≈ 125 µM)
O=c1[nH]cnc2c1ncn2[C@H]1CC[C@@H](CO)O1 [DIDANOSINE] | – | 11 (≈ 46.6 µM) | – | > 100 | – | – | – | 2.1 (≈ 8.89 µM) | – | –
